Active and inactive are the calls of the source.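 How the source made its calls: active means LXR activation with EC50, the half-maximal effective concentration, of 10 µM or lower; inactive means the rest.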
Molecular target: Oxysterols receptor LXR-beta (Homo sapiens) (UniProt P55055)
Assay: LXR activator potency, GAL4 reporter, dose response, selectivity assay for RORA inverse agonist project, cell-based, luminescence, powder sample (AID 463150)
Conditions: HEK293T GAL4-LXR LBD luciferase reporter, 18-24 h
Procedure, shortened: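 System – HEK293T with GAL4-LXR LBD fusion and UAS luciferase reporter · Dosing – 10-point dilution series, top nominal concentration 10 µM · Timing – 24 h bulk reverse transfection before replating, then 20 h compound exposure · Signal – luciferase reporter luminescence · Read-out – EC50 from sigmoidal fit of percent activation · Controls – DMSO-treated cells as normalization reference for luminescence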

Oxysterols receptor LXR-beta (Homo sapiens), sequence (P55055 whole entry, looked up, the tested form may be a part): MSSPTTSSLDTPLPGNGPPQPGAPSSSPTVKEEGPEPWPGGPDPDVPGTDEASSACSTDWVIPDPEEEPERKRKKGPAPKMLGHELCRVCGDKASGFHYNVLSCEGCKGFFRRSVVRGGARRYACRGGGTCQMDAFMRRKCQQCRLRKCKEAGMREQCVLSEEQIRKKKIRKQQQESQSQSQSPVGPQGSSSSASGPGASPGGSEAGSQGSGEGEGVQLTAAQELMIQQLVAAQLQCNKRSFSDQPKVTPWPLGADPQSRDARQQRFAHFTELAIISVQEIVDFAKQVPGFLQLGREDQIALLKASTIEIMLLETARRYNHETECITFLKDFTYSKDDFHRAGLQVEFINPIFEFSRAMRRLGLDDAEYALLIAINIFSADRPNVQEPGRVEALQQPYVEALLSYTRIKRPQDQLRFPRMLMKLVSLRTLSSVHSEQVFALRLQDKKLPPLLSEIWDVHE

O=S(=O)(Nc1ccc(C(O)(C(F)(F)F)C(F)(F)F)cc1)c1cccs1
EC50: > 10 µM (inactive)

Reference: PubChem BioAssay AID463150 (The Scripps Research Institute Molecular Screening Center, 2010)
